Data set [1] is described as follows: Drug metabolism rate assay. The settings on record: human, MHCC97-H cells. Type of data set: in vitro ADME.
Data set [2] relates to E-Cadherin. In words: AmpliSeq expression in MHCC97-H cells: E-Cadherin. Format: cell-based. The settings on record: Fig. 5B. In a few lines:
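MHCC97-H cells in DMEM with 10% FBS were treated with pralatrexate (2, 1, 0.5), fatostatin (1, 0.1) or BAY-876 (1, 0.1 μmol/L). RNA (10 ng) was reverse transcribed and amplified with custom AmpliSeq RNA panels. Expression was normalised to β-actin. Three replicate wells per sample; three biological replicates.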

The subject of data set [3] is miRNA-34a/Notch pathway. In words: BSP-NGS, AmpliSeq and western blot of subcutaneous tumour tissues. Format: in vivo, nude mice. In a few lines: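 Female BALB/c nude mice (5-week-old, SPF) bore subcutaneous MHCC97-H tumours, one per animal, 10 per group. Pralatrexate 5 mg/kg was given by oral gavage every other day for about 15 doses. All excised tumours underwent BSP-NGS (miRNA-34a promoter methylation) and AmpliSeq (miRNA-34a expression). Tumours 2, 4 and 8 were lysed in RIPA/SDS buffer for western blot of NICD against GAPDH.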
A general note: In western blotting, separated proteins are transferred to a membrane and probed.

The subject of data set [4] is HCC cells. In words: Biochemical examination of metabolic features. The settings on record: compared to BAY-876 or fatostatin, Fig. 6. Type of data set: cell-based.
Data set [5] concerns miRNA-34a promoter region. In words: BSP-NGS methylation of miRNA-34a promoter in MHCC97-H cells. Format: cell-based. The settings on record: MHCC97-H cells with direct expression of NICD, Fig. 7. In a few lines:
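Genomic DNA from NICD-lentivirus-transduced MHCC97-H cells was isolated with a kit and used for bisulfite sequencing PCR plus next-generation sequencing. The region analysed was the miRNA-34a promoter segment chr1: 9152409–9152574, which holds seven CpG sites. Methylation rates were calculated by the Ma et al. (2020) procedure.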

The test system of data set [6] is NICD. In words: AmpliSeq expression in MHCC97-H cells: NICD. Particulars: MHCC97-H cells with direct expression of NICD, Fig. 7. Format: cell-based.
Data set [7] has as its system Notch 1 protein and NICD. In words: Sub-cellular fraction assay with western blot. Type of data set: cell-based. The settings on record: MHCC97-H, 2 μmol/L, 30 min, 1 h, 2 h. In a few lines:
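After treatment, cells were sonicated. Nuclei were pelleted at 800 rpm, 4 °C, ~3 min, and the cytoplasmic fraction at 12,000 rpm, 4 °C, ~10 min. Fractions were boiled ~15 min in SDS-PAGE buffer and blotted onto PVDF. One C-terminal Notch1 antibody detected full-length Notch1 (>220 kDa) and NICD (~110 kDa). β-actin and Lamin A served as cytoplasmic and nuclear markers; detection was by chemiluminescence.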

The test system of data set [8] is miRNA-34a. In words: AmpliSeq miRNA-34a expression in MHCC97-H cells. The settings on record: MHCC97-H cells with direct expression of NICD, Fig. 7. Type of data set: cell-based. In a few lines:
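MHCC97-H cells were transduced with NICD lentivirus and cultured in DMEM with 10% FBS. RNA (10 ng) was reverse transcribed and cDNA amplified with custom AmpliSeq RNA panels to quantify miRNA-34a, normalised to β-actin. Three replicate wells per sample; three biological replicates.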

Data set [9] concerns MHCC97-H cells. In words: In vivo tumor model, MHCC97-H subcutaneous tumours. Further details: species or system nude mice.
The subject of data set [10] is MHCC97-H cells. In words: MTT assay, MHCC97-H cells. The settings on record: Homo sapiens, MHCC97H. Format: cell-based. In a few lines:
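MHCC97-H cells in DMEM with 10% FBS were pretreated 6–8 h with solvent control or pralatrexate (0.5, 1, 2 μmol/L). Molecular targeted drugs were then added as a seven-point series from 10 to 0.01 for about 48 h, with drugs dissolved in DMSO and diluted in DMEM. Viability was read by MTT at OD 490 nm. Inhibition % was computed against control and IC50 fitted in GraphPad Prism.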

Data set [11] relates to HepG2 2.2.15 cells. In words: MTT assay, HepG2 2.2.15 cells. Type of data set: cell-based. The settings on record: Homo sapiens. In a few lines: (§1)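 HCC cells were transfected with control siRNA or siRNA against DHFR. Test compound was dissolved in DMSO, diluted in DMEM and applied at a concentration series. Viability was read by MTT and OD 490 nm. Inhibition = (OD control − OD treated)/OD control × 100%. IC50 was taken from dose–effect curves.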
(In general: Formazan colour is commonly taken as a measure of viable cells.)

Data set [12] has as its system HepG2 cells. In words: MTT assay, HepG2 cells. The settings on record: Homo sapiens. Format: cell-based. In a few lines: as §1
Data set [13] relates to LMC-3 cells. In words: MTT assay, LMC-3 cells. Format: cell-based. In a few lines: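 LMC-3 cells in DMEM with 10% FBS were transfected with control siRNA or siDHFR. They were then exposed to graded sorafenib concentrations and assayed by MTT. Inhibition = (OD490 control − OD490 treated)/OD490 control × 100%. IC50 was fitted from dose–effect curves in GraphPad Prism.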

Broadly, the half-life is the time in which the quantity being followed falls by half. Read a high half-life as slow loss. By IC50 is commonly meant the concentration that inhibits the measured activity by half.

Entries after “also recorded” stand apart in the source; their conditions may differ. Read-outs that look alike come from different tables or passages of the source.

The compound `COc1cccc2c1C(=O)c1c(O)c3c(c(O)c1C2=O)C[C@@](O)(C(=O)CO)C[C@@H]3O[C@H]1C[C@H](N)[C@H](O)[C@H](C)O1` [Adriamycin, adriamycin] gave a half-life at 0.3 μmol/L in data set [1] of 795 min.

For the compound `C#CCC(Cc1cnc2nc(N)nc(N)c2n1)c1ccc(C(=O)N[C@@H](CCC(=O)O)C(=O)O)cc1` (stereo partly drawn) [Pralatrexate, pralatrexate], the E-Cadherin expression entry in [2] is “upregulated the expression of E-cadherin; also recorded: enhanced the expression of E-Cadherin”. Further, the “expression of NICD and Survivin in tumour tissue” value in data set [3] (NICD expression restored in MHCC97-H cells, Pralatrexate 5 mg/kg) was “no longer able to inhibit the expression of NICD and Survivin”. For the same compound, in data set [3] (Pralatrexate 5 mg/kg oral), the “expression of factors related to the Notch pathway in tumour tissue” value is listed as “down-regulate the expression of factors related to the Notch pathway”, the “expression of miRNA-34a in tumour tissue” value is given as “up-regulate the expression of miRNA-34a” and the “methylation of the promoter region of miRNA-34a in tumour tissue” value is recorded as “inhibit the methylation of the promoter region of miRNA-34a”. In addition, the “Warburg effect of HCC cells” value in data set [4] is “did not inhibit the Warburg effect”. Besides, in [5], the “methylation rates of miRNA-34a promoter region” value was “decrease the methylation rates”. For the same compound, the “expression levels of NICD and Notch downstream factors” value in data set [6] is “no longer able to affect the expression levels of NICD and Notch downstream factors”. In addition, in [7], the “Notch 1 protein expression (cytoplasm)” value is on record as “did not affect the protein expression of Notch 1” and the “distribution of NICD in the nucleus” value is “did not affect the distribution of NICD in the nucleus”. Further, the miRNA-34a expression entry in [8] is reported as “upregulate miRNA-34a expression”. Besides, in data set [9] (5 mg/kg Pralatrexate + 0.2 mg/kg sorafenib, oral), the “effect of combination on antitumour activity of sorafenib” value is “significantly increase the antitumour activity of sorafenib”. The “antitumour activity / cytotoxicity, subcutaneous tumours” value in data set [9] (Pralatrexate 5 mg/kg oral gavage, alone) was “did not have significant cytotoxicity and weak”. Further, the “anti-tumour activity, subcutaneous tumours” value in data set [9] (Pralatrexate higher doses (e.g. 20 mg/kg) oral gavage) is listed as “significant anti-tumour activity”.

With `CCCc1cc(-c2nc(-c3ccc(C)cc3)cs2)ccn1` [Fatostatin, fatostatin], the E-Cadherin expression entry in data set [2] is “enhanced the expression of E-Cadherin”.

As to `CNC(=O)c1cc(Oc2ccc(NC(=O)Nc3ccc(Cl)c(C(F)(F)F)c3)cc2)ccn1` [Sorafenib, sorafenib], the IC50 in data set [10] (read-out: IC50 value of sorafenib in MHCC97-H cells, Control siRNA) turned out to be 1110 nM; in data set [10] (read-out: IC50 values of Sorafenib on MHCC97-H cells, Control group) it was 1020 nM; in [10] (read-out: IC50 values of Sorafenib on MHCC97-H cells, DHFR + miRNA-34a), 250 nM; in data set [10] (read-out: IC50 values of Sorafenib on MHCC97-H cells, DHFR overexpression) it was 5380 nM; in data set [10] (read-out: IC50 values of Sorafenib on MHCC97-H cells, siDHFR + NICD), 5670 nM; in data set [11] (HepG2 2.2.15, read-out: IC50 values of sorafenib on HCC cells, HepG2 2.2.15 cells, control), 1250 nM. Further, the IC50 in data set [11] (HepG2 2.2.15, read-out: IC50 values of sorafenib on HCC cells, HepG2 2.2.15 cells, siDHFR) came to 13 nM; in data set [12] (HepG2, read-out: IC50 values of sorafenib on HCC cells, HepG2 cells, control), 1160 nM; in data set [12] (HepG2, read-out: IC50 values of sorafenib on HCC cells, HepG2 cells, siDHFR) it was 37 nM; in [13] (read-out: IC50 values of sorafenib on HCC cells, LMC-3 cells, control) it was 910 nM; in data set [13] (read-out: IC50 values of sorafenib on HCC cells, LMC-3 cells, siDHFR) it was 25 nM. Besides, the half-life at 1 μmol/L in [1] was 1130 min. For the same compound, the “antitumour activity, subcutaneous tumours” value in [9] (sorafenib 0.2 mg/kg (low dose) oral gavage, alone) is “weak subcutaneous tumourigenic inhibitory activity and weak”.

As for `Cc1c(NC(=O)c2cc(C(N)=O)nc3cc(F)ccc23)c(C(F)(F)F)nn1Cc1ccc(C#N)cc1` [BAY-876], in data set [2], the E-Cadherin expression result was “enhanced the expression of E-Cadherin”.

For the origin of these results see paper PMC11589030 (Discover Oncology, 2024).
